Test [1] in a line: Inhibition of Caldocellum saccharolyticum beta-glucosidase by spectrophotometry. On the set-up: species or system Caldicellulosiruptor saccharolyticus. Summed up: (§1)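 Commercial enzyme assayed with the matching p-nitrophenyl glycoside (2 mM) in a 1 mL reaction, at pH 5.0 for the C. saccharolyticum and almond beta-glucosidases, pH 6.8 for bovine liver beta-galactosidase and pH 6.8 for yeast alpha-glucosidase. The reaction was stopped with 2 mL of 400 mM Na2CO3 and released p-nitrophenol was read at 400 nm. IC50 was determined.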

Test [2] has as its target T1, Beta-galactosidase (Bos taurus, UniProt Q58D55).
T1 sequence (Q58D55 whole entry): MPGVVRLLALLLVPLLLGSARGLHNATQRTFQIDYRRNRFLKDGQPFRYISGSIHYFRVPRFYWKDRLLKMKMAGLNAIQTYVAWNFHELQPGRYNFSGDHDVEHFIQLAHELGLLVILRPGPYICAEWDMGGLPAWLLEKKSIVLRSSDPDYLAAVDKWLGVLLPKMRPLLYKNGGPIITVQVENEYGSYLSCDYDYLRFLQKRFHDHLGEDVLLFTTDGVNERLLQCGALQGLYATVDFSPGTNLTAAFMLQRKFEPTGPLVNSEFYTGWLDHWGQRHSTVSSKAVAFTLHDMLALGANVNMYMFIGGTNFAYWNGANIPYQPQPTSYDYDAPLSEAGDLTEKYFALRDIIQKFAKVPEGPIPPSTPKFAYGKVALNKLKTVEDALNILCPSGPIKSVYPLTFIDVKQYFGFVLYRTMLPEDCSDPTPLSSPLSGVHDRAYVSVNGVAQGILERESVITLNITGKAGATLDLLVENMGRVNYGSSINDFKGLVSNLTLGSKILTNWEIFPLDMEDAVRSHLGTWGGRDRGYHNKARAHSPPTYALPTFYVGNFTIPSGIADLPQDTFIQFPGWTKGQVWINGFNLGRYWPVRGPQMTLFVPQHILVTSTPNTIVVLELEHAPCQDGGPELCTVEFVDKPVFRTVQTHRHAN
Description: Inhibition of bovine liver beta-galactosidase by spectrophotometry. Summed up:
as §1

The nature of test [3]: Inhibition of almond beta-glucosidase by spectrophotometry. Also on record: species or system Prunus dulcis. Summed up: as §1
Test [4] is described as follows: Inhibition of yeast alpha-glucosidase by spectrophotometry. On the set-up: species or system Saccharomyces cerevisiae. Summed up:
as §1

For test [5], the species on record is Rattus norvegicus. Description: Inhibition of rat epididymis alpha-mannosidase at 1000 uM by spectrophotometry. The method, boiled down:
(§2)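 Enzyme source was rat epididymal fluid purified from epididymis, assayed at pH 5.2 with 2 mM of the relevant p-nitrophenyl glycoside in a 1 mL reaction. The reaction was stopped with 2 mL of 400 mM Na2CO3 and p-nitrophenol was measured at 400 nm.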

Test [6] addresses T2, Beta-mannosidase (Rattus norvegicus, UniProt Q4FZV0).
T2 sequence (Q4FZV0 whole entry): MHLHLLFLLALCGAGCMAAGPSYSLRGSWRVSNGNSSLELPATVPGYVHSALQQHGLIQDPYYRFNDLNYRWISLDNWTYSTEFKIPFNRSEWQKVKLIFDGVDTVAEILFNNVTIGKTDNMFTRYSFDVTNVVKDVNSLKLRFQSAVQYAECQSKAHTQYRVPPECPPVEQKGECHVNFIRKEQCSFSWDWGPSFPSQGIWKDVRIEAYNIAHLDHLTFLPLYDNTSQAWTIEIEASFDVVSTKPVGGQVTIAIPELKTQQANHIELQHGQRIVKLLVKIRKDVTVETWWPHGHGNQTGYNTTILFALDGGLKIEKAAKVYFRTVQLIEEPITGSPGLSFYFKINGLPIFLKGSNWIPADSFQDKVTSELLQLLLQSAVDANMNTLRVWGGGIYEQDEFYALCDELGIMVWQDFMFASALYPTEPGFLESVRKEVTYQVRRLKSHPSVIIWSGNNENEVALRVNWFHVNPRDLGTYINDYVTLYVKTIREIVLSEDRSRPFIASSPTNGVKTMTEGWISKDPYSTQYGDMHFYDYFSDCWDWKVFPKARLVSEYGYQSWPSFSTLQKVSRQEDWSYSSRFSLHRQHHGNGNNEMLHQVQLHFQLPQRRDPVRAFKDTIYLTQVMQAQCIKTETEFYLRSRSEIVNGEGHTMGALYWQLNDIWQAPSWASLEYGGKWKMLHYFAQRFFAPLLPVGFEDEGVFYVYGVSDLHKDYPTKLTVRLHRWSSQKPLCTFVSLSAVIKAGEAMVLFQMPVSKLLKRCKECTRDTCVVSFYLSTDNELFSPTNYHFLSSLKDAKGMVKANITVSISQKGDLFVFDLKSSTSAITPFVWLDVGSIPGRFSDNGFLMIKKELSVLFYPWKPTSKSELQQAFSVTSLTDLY
Kind of test: Inhibition of rat epididymis beta-mannosidase by spectrophotometry. Summed up:
as §2

In test [7] the target is Alpha-galactosidase (Coffea arabica) (UniProt Q42656). Kind of test: Inhibition of coffee bean alpha-galactosidase at 1000 uM by spectrophotometry. The method, boiled down: (§3)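 Commercial enzymes (P. decumbens alpha-L-rhamnosidase at pH 4.5, bovine epididymis alpha-L-fucosidase at pH 5.5, coffee bean alpha-galactosidase at pH 6.5) were incubated with 2 mM p-nitrophenyl glycoside in a 1 mL reaction. The reaction was stopped with 2 mL of 400 mM Na2CO3 and p-nitrophenol was read at 400 nm.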
Alpha-galactosidase (Coffea arabica), sequence (Q42656 16-378 limits assumed): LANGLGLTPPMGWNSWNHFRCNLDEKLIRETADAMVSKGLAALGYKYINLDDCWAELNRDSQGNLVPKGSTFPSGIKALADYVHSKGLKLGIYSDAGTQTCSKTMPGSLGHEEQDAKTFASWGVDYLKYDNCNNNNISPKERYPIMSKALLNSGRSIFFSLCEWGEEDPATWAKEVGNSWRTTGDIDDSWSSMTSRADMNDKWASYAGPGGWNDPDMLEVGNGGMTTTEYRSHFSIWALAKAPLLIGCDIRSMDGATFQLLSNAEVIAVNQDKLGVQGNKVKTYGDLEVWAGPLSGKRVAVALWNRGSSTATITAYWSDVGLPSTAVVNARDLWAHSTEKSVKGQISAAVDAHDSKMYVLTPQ

The test system of test [8] is Penicillium decumbens. Kind of test: Inhibition of Penicillium decumbens alpha-L-rhamnosidase at 1000 uM by spectrophotometry. The method, boiled down: as §3
The target in test [9] is T3, Tissue alpha-L-fucosidase (Bos taurus) (UniProt Q2KIM0).
T3 sequence (whole entry): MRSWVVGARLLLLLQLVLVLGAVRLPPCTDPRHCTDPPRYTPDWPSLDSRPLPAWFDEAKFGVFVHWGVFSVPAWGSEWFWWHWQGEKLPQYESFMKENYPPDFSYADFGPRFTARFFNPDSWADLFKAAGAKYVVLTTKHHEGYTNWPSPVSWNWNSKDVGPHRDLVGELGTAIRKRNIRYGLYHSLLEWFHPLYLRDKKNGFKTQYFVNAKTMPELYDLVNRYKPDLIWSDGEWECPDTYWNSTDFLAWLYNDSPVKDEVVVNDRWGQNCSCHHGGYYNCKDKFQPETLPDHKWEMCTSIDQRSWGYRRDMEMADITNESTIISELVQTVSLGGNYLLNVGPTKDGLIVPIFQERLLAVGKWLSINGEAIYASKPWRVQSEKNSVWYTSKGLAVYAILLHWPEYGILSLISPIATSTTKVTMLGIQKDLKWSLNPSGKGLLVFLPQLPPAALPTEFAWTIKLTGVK
Kind of test: Inhibition of bovine epididymis alpha-L-fucosidase at 1000 uM by spectrophotometry. The method, boiled down:
as §3

The species named for test [10] is Rattus norvegicus. Description: Inhibition of rat epididymis beta-galactosidase at 1000 uM by spectrophotometry. The method, boiled down: as §2
In test [11] the test system is maltase-glucoamylase (Rattus norvegicus). Description: Inhibition of rat intestinal maltase at 1000 uM by spectrophotometry.
Test [12] concerns the target T4, Lysosomal acid glucosylceramidase (Homo sapiens) (UniProt P04062).
T4 sequence (whole entry): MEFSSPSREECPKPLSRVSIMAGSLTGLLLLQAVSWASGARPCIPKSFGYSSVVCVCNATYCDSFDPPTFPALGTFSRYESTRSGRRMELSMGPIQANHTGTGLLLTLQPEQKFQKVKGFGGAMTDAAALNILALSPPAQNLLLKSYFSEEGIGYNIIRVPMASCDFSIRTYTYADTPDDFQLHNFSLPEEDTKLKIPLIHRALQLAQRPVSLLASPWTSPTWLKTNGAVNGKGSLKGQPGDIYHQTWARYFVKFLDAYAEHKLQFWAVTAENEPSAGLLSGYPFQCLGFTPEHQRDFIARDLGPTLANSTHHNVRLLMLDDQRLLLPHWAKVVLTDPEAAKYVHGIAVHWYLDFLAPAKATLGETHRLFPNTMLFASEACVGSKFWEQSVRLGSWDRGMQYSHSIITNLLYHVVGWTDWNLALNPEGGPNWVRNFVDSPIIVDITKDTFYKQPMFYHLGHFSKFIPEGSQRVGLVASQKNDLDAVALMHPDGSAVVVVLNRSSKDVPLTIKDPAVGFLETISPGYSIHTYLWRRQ
Kind of test: Inhibition of human placental beta-glucocerebrosidase at 1000 uM by spectrophotometry.

Test [13] is described as follows: Inhibition of rice alpha-glucosidase by spectrophotometry. On the set-up: species or system Oryza sativa.
Test [14] addresses T5, Beta-mannosidase (Rattus norvegicus) (UniProt Q4FZV0).
T5 sequence (whole entry): T2 sequence (Q4FZV0 whole entry)
Description: Inhibition of rat epididymis beta-mannosidase at 1000 uM by spectrophotometry.

The test system of test [15] is Prunus dulcis. Description: Inhibition of almond beta-glucosidase at 1000 uM by spectrophotometry.
Test [16] relates to Oryza sativa. Kind of test: Inhibition of rice alpha-glucosidase at 1000 uM by spectrophotometry.
In test [17] the test system is Saccharomyces cerevisiae. Description: Inhibition of yeast alpha-glucosidase at 1000 uM by spectrophotometry.
The target in test [18] is T6, Beta-galactosidase (Bos taurus) (UniProt Q58D55).
T6 sequence (whole entry): T1 sequence (Q58D55 whole entry)
Kind of test: Inhibition of bovine liver beta-galactosidase at 1000 uM by spectrophotometry.

Turning to `OC[C@@H](O)[C@H]1N[C@H](CO)[C@@H](O)[C@@H]1O`, the concentration for half-maximal inhibition (IC50) in [1] worked out at 3.2 µM; in test [2] it was 4.4 µM.

Compound `O=C(CCCCO)CCCCCCC[C@@H](O)[C@H]1N[C@H](CO)[C@@H](O)[C@@H]1O` yielded an IC50 in test [3] of 0.01 µM.

Turning to `CC(O)[C@@H](O)[C@H]1N[C@H](CO)[C@@H](O)[C@@H]1O` (stereo partly drawn), the IC50 in test [1] turned out to be 20 µM; in test [3], 120 µM; in [4], 630 µM; in test [6], 150 µM; in [2], 130 µM; in test [13] it was 650 µM. For the same compound, the inhibition in [5], in test [7], in test [8], in [9], in test [10] and in test [11] was less than 50% throughout. In test [12], this compound gave an inhibition of less than 50%.

On to `O=C(CCCO)CCCCCCCC[C@@H](O)[C@H]1N[C@H](CO)[C@@H](O)[C@@H]1O`, for which the IC50 in test [3] came to 0.01 µM.

On to `O=C(CCCCCCCC[C@@H](O)[C@H]1N[C@H](CO)[C@@H](O)[C@@H]1O)CCCO[C@@H]1O[C@H](CO)[C@@H](O)[C@H](O)[C@H]1O`, for which the IC50 in test [3] stood at 0.01 µM.

`OCC(O)CC(O)[C@@H]1CC[C@@H]2[C@H](O)[C@H](O)[C@@H](CO)N21` (stereo partly drawn): the IC50 in test [1] was determined as 11.4 µM; in [3] it was 25.4 µM; in [4], 650 µM; in test [2], 920 µM; in test [13] it was 390 µM. Further, the inhibition in [5], in test [7], in [8], in test [9], in test [10] and in test [11] was less than 50% in each case. The inhibition in [12] and in [14] was less than 50% throughout.

Compound `OC[C@H]1N[C@H](C(O)CCC[C@@H]2CCC[C@]3(CCCCO3)O2)[C@@H](O)[C@@H]1O` (stereo partly drawn) had an IC50 in test [3] of 0.01 µM.

Regarding `O=C(CCCCCCC[C@@H](O)[C@H]1N[C@H](CO)[C@@H](O)[C@@H]1O)CCCCO[C@@H]1O[C@H](CO)[C@@H](O)[C@H](O)[C@H]1O`, in [3], the IC50 amounted to 0.01 µM. That is a double-digit nanomolar value.

Turning to `CC(O)C[C@H]1N[C@H](CO)[C@@H](O)[C@@H]1O` (stereo partly drawn), the IC50 is 700 µM in [1]; 100 µM in [4]; 610 µM in test [6]; 260 µM in test [2]; 210 µM in test [13]. For the same compound, the inhibition in test [5], in test [15], in test [7], in [8], in test [9] and in test [10] was less than 50% in each case. This compound also returned an inhibition in test [12] of less than 50%.

With `CC(O)CC[C@@H]1C[C@@H](O)[C@@H]2[C@@H](O)[C@H](O)[C@@H](CO)N12` (stereo partly drawn), the IC50 in [1] turned out to be 200 µM; in [4], 6.6 µM; in [2], 320 µM. The inhibition in test [16], in [5], in test [15], in test [7], in test [8] and in [9] was less than 50% in each case. The inhibition in test [10], in test [11], in test [12] and in test [14] was less than 50% in each case.

As for `OC[C@@H]1[C@@H](O)[C@H](O)[C@H]2[C@H](O)CCN21`, in test [4], half-maximal inhibition (IC50) was put at 95 µM.

`OC[C@H]1N[C@H]([C@H](O)CCCC[C@@H]2CCC[C@]3(CCCO3)O2)[C@@H](O)[C@@H]1O` registered an IC50 in test [3] of 0.01 µM.

Consider `CC(O)CC[C@@H]1CC[C@@H]2[C@@H](O)[C@H](O)[C@@H](CO)N12` (stereo partly drawn), for which the IC50 came out at 136 µM in [1] and 49 µM in [3]. Besides, the inhibition in [16], in [17], in test [5], in test [18], in [7] and in [8] was less than 50% each time. Besides, the inhibition in test [9], in test [10], in test [11], in [12] and in test [14] was less than 50% throughout.

The values are drawn from ChEMBL document CHEMBL1151206, “Glycosidase-inhibiting pyrrolidines and pyrrolizidines with a long side chain in Scilla peruviana” (J Nat Prod, 2004).
